Laboratory results as given in ChEMBL document CHEMBL2401700, “Discovery of TD-8954, a clinical stage 5-HT(4) receptor agonist with gastrointestinal prokinetic properties” (Bioorg Med Chem Lett, 2013).

Key:
[1] = molecular target: T1, 5-hydroxytryptamine receptor 4 (Homo sapiens, UniProt Q13639); assay: Agonist activity at human recombinant 5HT4 receptor assessed as cAMP accumulation relative to 5-HT; type: functional
Outline: (§1)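 cAMP accumulation in cells expressing human recombinant 5-HT4 receptor, reported as pEC50 with intrinsic activity as % of the maximum response achieved by 5-HT.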

[2] = molecular target: T1, 5-hydroxytryptamine receptor 4; assay: Binding affinity to human recombinant 5HT4 receptor
[3] = molecular target: T2, 5-hydroxytryptamine receptor 3A (Homo sapiens, UniProt P46098); assay: Binding affinity to human recombinant 5HT3 receptor
T2 sequence (P46098 whole entry): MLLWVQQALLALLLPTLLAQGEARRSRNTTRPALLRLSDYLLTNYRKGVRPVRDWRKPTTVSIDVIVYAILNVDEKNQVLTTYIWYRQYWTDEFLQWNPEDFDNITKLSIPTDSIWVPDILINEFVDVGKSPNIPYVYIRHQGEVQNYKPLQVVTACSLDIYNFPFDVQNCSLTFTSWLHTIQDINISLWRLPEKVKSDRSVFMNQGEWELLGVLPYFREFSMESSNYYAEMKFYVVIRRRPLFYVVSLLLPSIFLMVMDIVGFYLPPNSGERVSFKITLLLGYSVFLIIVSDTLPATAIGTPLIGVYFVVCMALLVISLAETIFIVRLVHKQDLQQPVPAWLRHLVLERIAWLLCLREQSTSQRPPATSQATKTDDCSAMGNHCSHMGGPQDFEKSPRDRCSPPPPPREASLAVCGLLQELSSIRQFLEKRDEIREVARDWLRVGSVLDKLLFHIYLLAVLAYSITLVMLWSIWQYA

[4] = molecular target: T1, 5-hydroxytryptamine receptor 4; assay: Agonist activity at human recombinant 5HT4 receptor assessed as cAMP accumulation; type: functional; outline: as §1
[5] = molecular target: hERG (KCNH2) (Homo sapiens, UniProt Q12809); assay: Inhibition of human ERG channel at 3 uM
hERG (KCNH2), sequence (Q12809 whole entry): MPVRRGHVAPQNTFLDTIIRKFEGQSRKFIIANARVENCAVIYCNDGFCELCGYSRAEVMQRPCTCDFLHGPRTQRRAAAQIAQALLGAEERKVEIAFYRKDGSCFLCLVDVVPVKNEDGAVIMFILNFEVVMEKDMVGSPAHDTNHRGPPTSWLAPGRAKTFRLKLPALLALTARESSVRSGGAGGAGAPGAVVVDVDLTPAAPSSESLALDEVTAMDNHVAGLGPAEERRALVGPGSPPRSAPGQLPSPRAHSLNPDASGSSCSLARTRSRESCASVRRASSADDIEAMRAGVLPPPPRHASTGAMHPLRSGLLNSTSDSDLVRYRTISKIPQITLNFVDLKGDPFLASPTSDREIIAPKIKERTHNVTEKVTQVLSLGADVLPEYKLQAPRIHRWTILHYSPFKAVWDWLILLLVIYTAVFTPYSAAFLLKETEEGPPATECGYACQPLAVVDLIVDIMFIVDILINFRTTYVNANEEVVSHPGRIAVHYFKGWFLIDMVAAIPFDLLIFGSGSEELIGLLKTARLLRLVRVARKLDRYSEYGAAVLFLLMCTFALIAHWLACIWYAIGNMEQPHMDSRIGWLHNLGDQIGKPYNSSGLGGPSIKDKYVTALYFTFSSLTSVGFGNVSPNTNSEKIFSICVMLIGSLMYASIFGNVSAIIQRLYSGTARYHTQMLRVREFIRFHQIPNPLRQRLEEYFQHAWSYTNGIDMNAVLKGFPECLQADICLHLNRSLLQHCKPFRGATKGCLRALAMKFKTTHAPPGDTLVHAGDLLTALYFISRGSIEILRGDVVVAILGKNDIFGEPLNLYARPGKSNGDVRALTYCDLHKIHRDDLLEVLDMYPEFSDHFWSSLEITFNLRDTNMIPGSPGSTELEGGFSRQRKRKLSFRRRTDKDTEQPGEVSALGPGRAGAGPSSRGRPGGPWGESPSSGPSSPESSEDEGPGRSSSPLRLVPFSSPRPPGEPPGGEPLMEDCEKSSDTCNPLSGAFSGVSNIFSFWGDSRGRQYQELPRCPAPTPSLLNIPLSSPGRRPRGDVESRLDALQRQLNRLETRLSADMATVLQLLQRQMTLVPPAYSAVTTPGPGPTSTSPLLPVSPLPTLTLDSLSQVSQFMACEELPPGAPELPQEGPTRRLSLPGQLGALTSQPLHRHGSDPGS

[6] = Permeability across human Caco2 cells; type: ADME, cell-based; settings: Caco-2, read-out: Kp
[7] = Half life in rat liver micrososmes; type: ADME, Microsome; settings: liver microsomes
[8] = tested on: Rattus norvegicus; assay: Agonist activity at 5HT4 receptor in ID dosed rat assessed as dose required to cause esophageal relaxation of 0.1 mm; type: functional
Outline: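 Anesthetized rats dosed intraduodenally over about 0.01–10 mg/kg. Esophageal relaxation was tracked by digital sonomicrometry as the change in inter-crystal distance (mm), n = 4–6. An ED50 was derived from the dose–response, and the dose giving a 0.1 mm relaxation response was calculated.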

[9] = Cardiotoxicity in dog coronary artery assessed as coronary artery constriction; type: toxicity, tissue-based, Canis lupus familiaris
[10] = molecular target: 5-hydroxytryptamine receptor 2A (Homo sapiens, UniProt P28223); assay: Binding affinity to serotonin 5-HT2A receptor (unknown origin)
5-hydroxytryptamine receptor 2A, sequence (P28223 whole entry): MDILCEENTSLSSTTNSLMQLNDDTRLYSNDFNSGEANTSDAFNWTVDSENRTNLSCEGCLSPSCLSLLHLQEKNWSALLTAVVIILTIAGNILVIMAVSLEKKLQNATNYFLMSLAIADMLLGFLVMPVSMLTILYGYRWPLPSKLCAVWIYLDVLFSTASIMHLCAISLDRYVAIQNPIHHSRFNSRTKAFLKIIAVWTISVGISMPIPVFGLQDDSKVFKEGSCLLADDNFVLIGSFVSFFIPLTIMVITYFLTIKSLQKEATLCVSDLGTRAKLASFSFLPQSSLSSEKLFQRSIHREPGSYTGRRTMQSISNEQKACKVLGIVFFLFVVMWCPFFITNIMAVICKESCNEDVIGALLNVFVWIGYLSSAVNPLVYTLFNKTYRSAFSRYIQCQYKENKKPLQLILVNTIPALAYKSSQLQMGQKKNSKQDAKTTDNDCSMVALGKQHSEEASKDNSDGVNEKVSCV

[11] = molecular target: T3, 5-hydroxytryptamine receptor 7 (Homo sapiens, UniProt P34969); assay: Binding affinity to serotonin 5-HT7 receptor (unknown origin)
T3 sequence (P34969 whole entry): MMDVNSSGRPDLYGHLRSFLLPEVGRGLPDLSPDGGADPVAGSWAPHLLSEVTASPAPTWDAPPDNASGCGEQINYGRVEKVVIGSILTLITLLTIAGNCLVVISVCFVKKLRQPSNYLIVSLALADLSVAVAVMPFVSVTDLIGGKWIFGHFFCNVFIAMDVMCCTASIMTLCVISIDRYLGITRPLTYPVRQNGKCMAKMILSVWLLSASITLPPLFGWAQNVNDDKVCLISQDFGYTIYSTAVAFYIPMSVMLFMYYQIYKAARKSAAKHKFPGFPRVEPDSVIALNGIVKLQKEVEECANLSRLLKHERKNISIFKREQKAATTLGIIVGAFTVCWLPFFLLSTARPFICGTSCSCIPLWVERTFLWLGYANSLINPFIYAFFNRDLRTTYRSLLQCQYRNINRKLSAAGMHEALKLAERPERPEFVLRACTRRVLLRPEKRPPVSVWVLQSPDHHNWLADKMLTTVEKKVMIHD

[12] = molecular target: 5-hydroxytryptamine receptor 1D (Homo sapiens, UniProt P28221); assay: Binding affinity to serotonin 5-HT1D receptor (unknown origin)
5-hydroxytryptamine receptor 1D, sequence (P28221 whole entry): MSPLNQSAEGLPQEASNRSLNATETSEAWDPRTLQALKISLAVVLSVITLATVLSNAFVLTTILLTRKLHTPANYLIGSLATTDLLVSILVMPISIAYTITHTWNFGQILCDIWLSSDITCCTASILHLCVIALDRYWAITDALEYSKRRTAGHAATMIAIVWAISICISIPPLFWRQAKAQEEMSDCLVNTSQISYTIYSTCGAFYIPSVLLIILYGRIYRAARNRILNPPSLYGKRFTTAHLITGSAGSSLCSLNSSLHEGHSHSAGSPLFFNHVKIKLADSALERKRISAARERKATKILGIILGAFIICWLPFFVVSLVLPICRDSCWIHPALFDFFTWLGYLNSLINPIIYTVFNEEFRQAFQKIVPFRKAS

[13] = molecular target: T4, 5-hydroxytryptamine receptor 2C (Homo sapiens, UniProt P28335); assay: Binding affinity to serotonin 5-HT2C receptor (unknown origin)
T4 sequence (P28335 whole entry): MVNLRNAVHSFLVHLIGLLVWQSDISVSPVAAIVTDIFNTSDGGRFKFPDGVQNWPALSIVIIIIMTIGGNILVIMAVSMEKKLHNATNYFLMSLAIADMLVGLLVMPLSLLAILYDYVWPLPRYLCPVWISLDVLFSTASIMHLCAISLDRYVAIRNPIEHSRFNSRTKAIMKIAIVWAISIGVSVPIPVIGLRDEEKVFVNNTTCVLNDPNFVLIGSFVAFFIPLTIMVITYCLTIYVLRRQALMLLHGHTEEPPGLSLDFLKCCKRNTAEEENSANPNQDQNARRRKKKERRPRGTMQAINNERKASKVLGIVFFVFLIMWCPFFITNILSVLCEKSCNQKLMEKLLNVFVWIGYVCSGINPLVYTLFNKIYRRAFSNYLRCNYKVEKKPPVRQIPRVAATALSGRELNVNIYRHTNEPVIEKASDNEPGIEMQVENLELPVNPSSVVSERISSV

[14] = molecular target: 5-hydroxytryptamine receptor 2B (Homo sapiens, UniProt P41595); assay: Binding affinity to serotonin 5-HT2B receptor (unknown origin)
5-hydroxytryptamine receptor 2B, sequence (P41595 whole entry): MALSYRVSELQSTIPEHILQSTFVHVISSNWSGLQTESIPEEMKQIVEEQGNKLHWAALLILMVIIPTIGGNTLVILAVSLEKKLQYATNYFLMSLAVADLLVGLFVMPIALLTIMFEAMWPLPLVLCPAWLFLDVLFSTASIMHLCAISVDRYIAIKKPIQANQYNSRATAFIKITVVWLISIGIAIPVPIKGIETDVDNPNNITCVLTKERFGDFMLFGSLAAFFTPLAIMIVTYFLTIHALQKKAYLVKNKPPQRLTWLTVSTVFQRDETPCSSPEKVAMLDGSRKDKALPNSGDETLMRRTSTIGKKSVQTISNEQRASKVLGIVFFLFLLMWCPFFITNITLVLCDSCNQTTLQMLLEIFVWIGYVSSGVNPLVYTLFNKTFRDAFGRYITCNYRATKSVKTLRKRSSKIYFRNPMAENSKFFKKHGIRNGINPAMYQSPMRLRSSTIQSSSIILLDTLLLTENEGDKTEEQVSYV

[15] = molecular target: T2, 5-hydroxytryptamine receptor 3A; assay: Binding affinity to serotonin 5-HT3 receptor (unknown origin)
[16] = molecular target: T5, 5-hydroxytryptamine receptor 1A (Homo sapiens, UniProt P08908); assay: Binding affinity to human serotonin 5-HT1A receptor
T5 sequence (P08908 whole entry): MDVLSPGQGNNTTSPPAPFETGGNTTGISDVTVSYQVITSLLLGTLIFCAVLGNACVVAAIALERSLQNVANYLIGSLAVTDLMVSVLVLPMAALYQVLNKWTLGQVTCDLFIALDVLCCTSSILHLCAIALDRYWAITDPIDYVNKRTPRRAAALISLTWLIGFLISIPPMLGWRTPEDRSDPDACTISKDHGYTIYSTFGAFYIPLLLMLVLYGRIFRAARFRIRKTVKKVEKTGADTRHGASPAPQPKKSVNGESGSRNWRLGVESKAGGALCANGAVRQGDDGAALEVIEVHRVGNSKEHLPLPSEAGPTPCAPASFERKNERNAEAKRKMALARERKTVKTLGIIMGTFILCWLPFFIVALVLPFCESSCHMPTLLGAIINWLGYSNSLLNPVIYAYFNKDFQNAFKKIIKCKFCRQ

[17] = molecular target: T3, 5-hydroxytryptamine receptor 7; assay: Binding affinity to human serotonin 5-HT7 receptor

T1 sequence (Q13639 whole entry): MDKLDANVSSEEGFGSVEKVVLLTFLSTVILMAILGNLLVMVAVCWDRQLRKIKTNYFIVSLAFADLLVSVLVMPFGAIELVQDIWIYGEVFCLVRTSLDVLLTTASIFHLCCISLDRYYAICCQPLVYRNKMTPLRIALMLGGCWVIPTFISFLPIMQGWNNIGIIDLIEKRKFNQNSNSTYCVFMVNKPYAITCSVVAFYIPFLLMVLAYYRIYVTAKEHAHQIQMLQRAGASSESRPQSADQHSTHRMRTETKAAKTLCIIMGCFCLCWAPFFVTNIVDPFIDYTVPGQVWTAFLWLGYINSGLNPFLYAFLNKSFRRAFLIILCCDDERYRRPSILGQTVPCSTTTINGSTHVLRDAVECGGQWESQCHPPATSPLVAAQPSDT

## CC(=O)N1CCN(CCN2CCC(CNC(=O)c3cccc4[nH]c(C(C)C)nc34)CC2)CC1
[1]
  Intrinsic activity: 76%

## CC(=O)N(C)CC(O)CN1CCC(CNC(=O)c2cccc3[nH]c(C(C)C)nc23)CC1 (stereo not given)
[1]
  Intrinsic activity: 64%

## CC(F)(F)c1nc2cccc(C(=O)NCC3CCN(CC(O)CN4CCN(S(C)(=O)=O)CC4)CC3)c2[nH]1 (stereo not given)
[2]
  Ki: 0.002 µM
[3]
  Ki: 7.94 µM
[4]
  EC50: 0.000794 µM

## CS(=O)(=O)N1CCN(CC(O)CN2[C@@H]3CC[C@H]2C[C@@H](NC(=O)c2cccc4nc[nH]c24)C3)CC1 (stereo not given in full)
[2]
  Ki: 0.316 µM
[3]
  Ki: 20 µM
[4]
  EC50: 0.251 µM

## CC(C)c1nc2c(C(=O)NCC3CCN(CC4CCN(S(C)(=O)=O)CC4)CC3)cccc2[nH]1
[2]
  Ki: 0.000501 µM
[5]
  inhibition at 3 µM: 8%
[3]
  Ki: 100 µM
[6]
  Papp: 5 ×10⁻⁶ cm/s
[7]
  half-life: 1.47 h
[1]
  Intrinsic activity: 63%
[4]
  EC50: 0.001 µM

## CCc1nc2c(C(=O)NCC3CCN(CC(O)CN4CCN(S(C)(=O)=O)CC4)CC3)cccc2[nH]1 (stereo not given)
[2]
  Ki: 0.000501 µM
[3]
  Ki: 79.4 µM
[1]
  Intrinsic activity: 22%
[4]
  EC50: 0.001 µM

## CC(=O)N(C)CC(O)CN1CCC(CNC(=O)c2cccc3nc(C(C)C)[nH]c23)CC1 (stereo not given)
[2]
  Ki: 0.00398 µM
[3]
  Ki: 63.1 µM
[7]
  half-life: > 1.5 h
[4]
  EC50: 0.00158 µM

## COC(=O)N(C)CC(O)CN1CCC(CNC(=O)c2cccc3[nH]c(C(C)C)nc23)CC1 (stereo not given)
[1]
  Intrinsic activity: 64%

## CS(=O)(=O)N1CCN(CC(O)CN2[C@@H]3CC[C@H]2C[C@@H](NC(=O)c2cccc4[nH]cnc24)C3)CC1 (stereo not given in full)
[1]
  Intrinsic activity: 54%

## CS(=O)(=O)N1CCN(CC(O)CN2CCC(CNC(=O)c3cccc4[nH]c(C5CC5)nc34)CC2)CC1 (stereo not given)
[2]
  Ki: 0.000501 µM
[3]
  Ki: 50.1 µM
[6]
  Papp: 2.1 ×10⁻⁶ cm/s
[7]
  half-life: > 1.5 h
[1]
  Intrinsic activity: 64%
[4]
  EC50: 0.000631 µM

## CS(=O)(=O)N1CCN(CC(O)CN2CCC(CNC(=O)c3cccc4nc[nH]c34)CC2)CC1 (stereo not given)
[2]
  Ki: 0.00631 µM
[3]
  Ki: 50.1 µM
[4]
  EC50: 0.01 µM

## CC(C)c1nc2c(C(=O)NCC3CCN(CC(O)CN4CCN(S(C)(=O)=O)CC4)CC3)cccc2[nH]1 (stereo not given)
[2]
  Ki: 0.000501 µM
[5]
  inhibition at 3 µM: 5%
[3]
  Ki: 79.4 µM
[6]
  Papp: 0.2 ×10⁻⁶ cm/s
[7]
  half-life: > 1.5 h
[1]
  Intrinsic activity: 61%
[4]
  EC50: 0.000631 µM

## CS(=O)(=O)N1CCN(CC(O)CN2CCC(CNC(=O)c3cccc4[nH]cnc34)CC2)CC1 (stereo not given)
[1]
  Intrinsic activity: 6%

## CC(=O)N1CCN(CCN2CCC(CNC(=O)c3cccc4nc(C(C)C)[nH]c34)CC2)CC1
[2]
  Ki: 0.00501 µM
[3]
  Ki: 39.8 µM
[7]
  half-life: > 1.5 h
[4]
  EC50: 0.00316 µM

## CC(C)c1nc2c(C(=O)NCC3CCN(CC(O)CN4CCN(S(C)(=O)=O)CC4)CC3)cc(Cl)cc2[nH]1 (stereo not given)
[2]
  Ki: 0.000316 µM
[3]
  Ki: 1.26 µM
[1]
  Intrinsic activity: 0%

## CS(=O)(=O)N1CCN(CC(O)CN2CCC(CNC(=O)c3cccc4[nH]c(-c5ccccc5)nc34)CC2)CC1 (stereo not given)
[2]
  Ki: 0.00126 µM
[3]
  Ki: 15.8 µM
[1]
  Intrinsic activity: 41%
[4]
  EC50: 0.00158 µM

## CC(F)(F)c1nc2c(C(=O)NCC3CCN(CC(O)CN4CCN(S(C)(=O)=O)CC4)CC3)cccc2[nH]1 (stereo not given)
[1]
  Intrinsic activity: 59%

## CC(C)c1nc2c(C(=O)NCC3CCN(CC(O)CN(C)S(C)(=O)=O)CC3)cccc2[nH]1 (stereo not given)
[1]
  Intrinsic activity: 83%

## CC(C)c1nc2cccc(C(=O)NCC3CCN(CC(O)CN(C)S(C)(=O)=O)CC3)c2[nH]1 (stereo not given)
[2]
  Ki: 0.00126 µM
[3]
  Ki: 79.4 µM
[6]
  Papp: 1 ×10⁻⁶ cm/s
[7]
  half-life: > 1.5 h
[4]
  EC50: 0.000398 µM

## COC(=O)N1CCN(CCN2CCC(CNC(=O)c3cccc4[nH]c(C(C)C)nc34)CC2)CC1
[2]
  Ki: 0.00158 µM
[3]
  Ki: 79.4 µM
[6]
  Papp: 9 ×10⁻⁶ cm/s
[7]
  half-life: > 1.5 h
[1]
  Intrinsic activity: 72%
[4]
  EC50: 0.00158 µM

## COC(=O)N(C)CC(O)CN1CCC(CNC(=O)c2cccc3nc(C(C)C)[nH]c23)CC1 (stereo not given)
[2]
  Ki: 0.00398 µM
[3]
  Ki: 50.1 µM
[6]
  Papp: 2 ×10⁻⁶ cm/s
[7]
  half-life: 1.32 h
[4]
  EC50: 0.002 µM

## CCCCCNC(=N)N/N=C/c1c[nH]c2ccc(OC)cc12 [TEGASEROD]
[8]
  Activity: 2.43 mg/kg
[9]
  Activity: Toxic
[10]
  Ki: < 0.1 µM
[11]
  Ki: < 0.1 µM
[12]
  Ki: < 0.1 µM
[3]
  Ki: 2.51 µM
[13]
  Ki: < 0.1 µM
[7]
  half-life: > 1.5 h
[14]
  Ki: < 0.002 µM

## CC(=O)N1CCC(CN2CCC(CNC(=O)c3cccc4[nH]c(C(C)C)nc34)CC2)CC1
[2]
  Ki: 0.001 µM
[5]
  inhibition at 3 µM: 22%
[3]
  Ki: 100 µM
[6]
  Papp: 6 ×10⁻⁶ cm/s
[7]
  half-life: > 1.5 h
[1]
  Intrinsic activity: 87%
[4]
  EC50: 0.00158 µM

## CC(C)(C)c1nc2cccc(C(=O)NCC3CCN(CC(O)CN4CCN(S(C)(=O)=O)CC4)CC3)c2[nH]1 (stereo not given)
[2]
  Ki: 0.0126 µM
[3]
  Ki: 39.8 µM
[6]
  Papp: 0.5 ×10⁻⁶ cm/s
[7]
  half-life: > 1.5 h
[4]
  EC50: 0.00316 µM

## CC(C)(C)c1nc2c(C(=O)NCC3CCN(CC(O)CN4CCN(S(C)(=O)=O)CC4)CC3)cccc2[nH]1 (stereo not given)
[1]
  Intrinsic activity: 94%

## CC(C)c1nc2c(C(=O)NCC3CCN(CCN4CCN(S(C)(=O)=O)CC4)CC3)cccc2[nH]1
[2]
  Ki: 0.000794 µM
[3]
  Ki: 100 µM
[6]
  Papp: 4 ×10⁻⁶ cm/s
[7]
  half-life: > 1.5 h
[1]
  Intrinsic activity: 64%
[4]
  EC50: 0.000794 µM

## COc1cc(N)c(Cl)cc1C(=O)NC1CCN(CCCOc2ccc(F)cc2)CC1OC (racemic) [CISAPRIDE]
[8]
  Activity: 2.66 mg/kg
[15]
  Ki: 2 µM
[16]
  Ki: 0.794 µM
[17]
  Ki: 1 µM
[3]
  Ki: 2 µM
[7]
  half-life: 0.783 h
[1]
  Intrinsic activity: 71%

## CS(=O)(=O)N1CCN(CC(O)CN2CCC(NC(=O)c3cccc4[nH]cnc34)CC2)CC1 (stereo not given)
[2]
  Ki: 0.251 µM
[3]
  Ki: 63.1 µM
[1]
  Intrinsic activity: 7%
[4]
  EC50: 0.631 µM
